ChEMBL document CHEMBL1629526, “4-[1-(Substituted aryl/alkyl carbonyl)-benzoimidazol-2-yl]-benzenesulfonic acids: synthesis, antimicrobial activity, QSAR studies, and antiviral evaluation” (Eur J Med Chem, 2010)
Converted amounts (≈) assume the structure as drawn.

What was measured:
[1] = tested on: Coxsackievirus B4; assay: Antiviral activity against Coxsackie virus B4 infected in african green monkey Vero cells assessed as inhibition of virus induced cytopathicity after 2 to 4 days by MTS assay; type: functional, organism-based; details: Enterovirus B
[2] = tested on: Influenza B virus; assay: Antiviral activity against Influenza B virus infected in MDCK cells assessed as inhibition of virus induced cytopathicity after 2 to 4 days by MTS assay; type: functional, organism-based
[3] = tested on: Human respirovirus 3; assay: Antiviral activity against parainfluenza-3 virus infected in african green monkey Vero cells assessed as inhibition of virus induced cytopathicity after 2 to 4 days by MTS assay; type: functional, organism-based; details: Human respirovirus 3, Vero
[4] = tested on: Aspergillus niger; assay: Antimicrobial activity against Aspergillus niger after 7 days by tube dilution method; type: functional; details: 168 h
[5] = tested on: Staphylococcus aureus; assay: Antimicrobial activity against Staphylococcus aureus after 24 hrs by tube dilution method; type: functional
[6] = tested on: Influenza B virus; assay: Antiviral activity against Influenza B virus infected in MDCK cells assessed as inhibition of virus induced cytopathicity by visual scoring of CPE; type: functional, organism-based
[7] = tested on: Mammalian orthoreovirus 1; assay: Antiviral activity against Reovirus 1 virus infected in african green monkey Vero cells assessed as inhibition of virus induced cytopathicity after 2 to 4 days by MTS assay; type: functional, organism-based; details: Mammalian orthoreovirus 1, Vero
[8] = tested on: Influenza A virus; assay: Antiviral activity against Influenza A H3N2 virus subtype infected in MDCK cells assessed as inhibition of virus induced cytopathicity by visual scoring of CPE; type: functional, organism-based
[9] = tested on: Punta Toro virus; assay: Antiviral activity against Punta Toro virus infected in african green monkey Vero cells assessed as inhibition of virus induced cytopathicity after 2 to 4 days by MTS assay; type: functional, organism-based
[10] = tested on: Felid alphaherpesvirus 1; assay: Antiviral activity against Feline herpesvirus 1 infected in cat CRFK cells assessed as inhibition of virus induced cytopathicity after 2 to 4 days by MTS assay; type: functional, organism-based; details: Felid alphaherpesvirus 1, CRFK
[11] = tested on: Feline coronavirus; assay: Antiviral activity against Feline coronavirus infected in cat CRFK cells assessed as inhibition of virus induced cytopathicity after 2 to 4 days by MTS assay; type: functional, organism-based; details: Alphacoronavirus 1, CRFK
[12] = tested on: Vesicular stomatitis virus; assay: Antiviral activity against Vesicular stomatitis virus infected in human HeLa cells assessed as inhibition of virus induced cytopathicity after 2 to 4 days by MTS assay; type: functional, organism-based
[13] = tested on: Human alphaherpesvirus 2; assay: Antiviral activity against Herpes simplex virus 2 G infected in HEL cells assessed as inhibition of virus induced cytopathicity after 2 to 4 days by MTS assay; type: functional, organism-based; details: Human alphaherpesvirus 2, strain G
[14] = Cytotoxicity against african green monkey Vero cells assessed as altered cell morphology; type: cell-based; details: chlorocebus sabaeus
How it was run: (§1)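 Uninfected cell cultures run alongside the antiviral assays, exposed to serial compound dilutions and incubated at 37 °C for 2–4 days. Toxicity was scored microscopically and reported as the minimum cytotoxic concentration (MCC), the lowest concentration causing a detectable change in normal cell morphology.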

[15] = tested on: Human alphaherpesvirus 1; assay: Antiviral activity against Herpes simplex virus 1 KOS infected in HEL cells assessed as inhibition of virus induced cytopathicity after 2 to 4 days by MTS assay; type: functional, organism-based; details: Human alphaherpesvirus 1, KOS
[16] = tested on: Respiratory syncytial virus; assay: Antiviral activity against Respiratory syncytial virus infected in human HeLa cells assessed as inhibition of virus induced cytopathicity by visual scoring of CPE; type: functional, organism-based
[17] = tested on: Sindbis virus; assay: Antiviral activity against Sindbis virus infected in african green monkey Vero cells assessed as inhibition of virus induced cytopathicity after 2 to 4 days by MTS assay; type: functional, organism-based
[18] = tested on: Escherichia coli; assay: Antimicrobial activity against Escherichia coli after 24 hrs by tube dilution method; type: functional
[19] = tested on: Human alphaherpesvirus 1; assay: Antiviral activity against thymidine kinase deficient acyclovir-resistant Herpes simplex virus 1 KOS infected in HEL cells assessed as inhibition of virus induced cytopathicity after 2 to 4 days by MTS assay; type: functional, organism-based; details: Human alphaherpesvirus 1, KOS
[20] = tested on: Coxsackievirus B4; assay: Antiviral activity against coxsackievirus B4 infected in human HeLa cells assessed as inhibition of virus induced cytopathicity by visual scoring of CPE; type: functional, organism-based; details: Enterovirus B
[21] = tested on: Vaccinia virus; assay: Antiviral activity against Vaccinia virus infected in HEL cells assessed as inhibition of virus induced cytopathicity after 2 to 4 days by MTS assay; type: functional, organism-based; details: Orthopoxvirus vaccinia
[22] = tested on: Bacillus subtilis; assay: Antimicrobial activity against Bacillus subtilis after 24 hrs by tube dilution method; type: functional
How it was run: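 Serial dilutions in double-strength nutrient broth (I.P.) with ciprofloxacin as reference, tube dilution, incubated 37 °C for 24 h. MIC is the lowest concentration that inhibited growth.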

[23] = tested on: Candida albicans; assay: Antimicrobial activity against Candida albicans after 48 hrs by tube dilution method; type: functional
[24] = tested on: Vesicular stomatitis virus; assay: Antiviral activity against Vesicular stomatitis virus infected in human HeLa cells assessed as inhibition of virus induced cytopathicity by visual scoring of CPE; type: functional, organism-based
[25] = tested on: Respiratory syncytial virus; assay: Antiviral activity against Respiratory syncytial virus infected in human HeLa cells assessed as inhibition of virus induced cytopathicity after 2 to 4 days by MTS assay; type: functional, organism-based
[26] = Cytotoxicity against cat CRFK cells assessed as cell viability by MTS assay; type: cell-based, Felis catus; details: crfk
How it was run: (§2)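 Uninfected cultures were run in parallel with the antiviral assays. Viability was read by colorimetric formazan MTS assay.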

[27] = tested on: HeLa; assay: Cytotoxicity against human HeLa cells assessed as cell viability by MTS assay; type: cell-based; details: hela; how it was run: as §2
[28] = tested on: Coxsackievirus B4; assay: Antiviral activity against coxsackievirus B4 infected in human HeLa cells assessed as inhibition of virus induced cytopathicity after 2 to 4 days by MTS assay; type: functional, organism-based; details: Enterovirus B
[29] = tested on: Vesicular stomatitis virus; assay: Antiviral activity against Vesicular stomatitis virus infected in HEL cells assessed as inhibition of virus induced cytopathicity after 2 to 4 days by MTS assay; type: functional, organism-based
[30] = Cytotoxicity against human HeLa cells assessed as altered cell morphology; type: cell-based; how it was run: as §1
[31] = tested on: Influenza A virus; assay: Antiviral activity against Influenza A H3N2 virus subtype infected in MDCK cells assessed as inhibition of virus induced cytopathicity after 2 to 4 days by MTS assay; type: functional, organism-based
[32] = Cytotoxicity against MDCK cells assessed as altered cell morphology; type: cell-based, Canis lupus familiaris; details: dog; how it was run: as §1
[33] = Cytotoxicity against human HEL cells assessed as altered cell morphology; type: cell-based; how it was run: as §1
[34] = tested on: MDCK; assay: Cytotoxicity against MDCK cells assessed as cell viability by MTS assay; type: cell-based, Canis lupus familiaris; details: dog, mdck; how it was run: as §2

SMILES | EC50 [1] [µg/mL] | EC50 [2] [µg/mL] | EC50 [3] [µg/mL] | MFC [4] [µg/mL] | MBC [5] [µg/mL] | EC50 [6] [µg/mL] | EC50 [7] [µg/mL] | EC50 [8] [µg/mL] | EC50 [9] [µg/mL] | EC50 [10] [µg/mL] | EC50 [11] [µg/mL] | EC50 [12] [µg/mL] | EC50 [13] [µg/mL] | MCC [14] [µg/mL] | EC50 [15] [µg/mL] | EC50 [16] [µg/mL] | EC50 [17] [µg/mL] | MBC [18] [µg/mL] | EC50 [19] [µg/mL] | EC50 [20] [µg/mL] | also measured
CCCCCCCCCCCCCCCC(=O)n1c(-c2ccc(S(=O)(=O)O)cc2)nc2ccccc21 | > 100 | > 100 | > 100 | > 50 | 6.25 (≈ 12.2 µM) | > 100 | > 100 | > 100 | > 100 | > 100 | > 100 | > 100 | > 100 | > 100 | > 100 | > 100 | > 100 | 12.5 (≈ 24.4 µM) | > 100 | > 100 | EC50 [21]: > 100 µg/mL; MBC [22]: 12.5 µg/mL (≈ 24.4 µM); MFC [23]: > 50 µg/mL; EC50 [24]: > 100 µg/mL; EC50 [25]: > 100 µg/mL; CC50 [26]: > 100 µg/mL; CC50 [27]: > 100 µg/mL; EC50 [28]: > 100 µg/mL; EC50 [29]: > 100 µg/mL; MCC [30]: > 100 µg/mL; EC50 [31]: > 100 µg/mL; MCC [32]: > 100 µg/mL; MCC [33]: > 100 µg/mL; CC50 [34]: > 100 µg/mL
C=C(C)C(=O)n1c(-c2ccc(S(=O)(=O)O)cc2)nc2ccccc21 | > 100 | > 100 | > 100 | > 50 | 6.25 (≈ 18.3 µM) | > 100 | > 100 | > 100 | > 100 | > 100 | > 100 | > 100 | > 100 | > 100 | > 100 | > 100 | > 100 | 12.5 (≈ 36.5 µM) | > 100 | > 100 | EC50 [21]: > 100 µg/mL; MBC [22]: 12.5 µg/mL (≈ 36.5 µM); MFC [23]: > 50 µg/mL; EC50 [24]: > 100 µg/mL; EC50 [25]: > 100 µg/mL; CC50 [26]: > 100 µg/mL; CC50 [27]: > 100 µg/mL; EC50 [28]: > 100 µg/mL; EC50 [29]: > 100 µg/mL; MCC [30]: > 100 µg/mL; EC50 [31]: > 100 µg/mL; MCC [32]: > 100 µg/mL; MCC [33]: > 100 µg/mL; CC50 [34]: > 100 µg/mL
O=C(c1cccnc1)n1c(-c2ccc(S(=O)(=O)O)cc2)nc2ccccc21 | > 100 | > 100 | > 100 | > 50 | 12.5 (≈ 32.9 µM) | > 100 | > 100 | > 100 | > 100 | > 100 | > 100 | > 100 | > 100 | > 100 | > 100 | > 100 | > 100 | 1.56 (≈ 4.11 µM) | > 100 | > 100 | EC50 [21]: > 100 µg/mL; MBC [22]: > 50 µg/mL; MFC [23]: > 50 µg/mL; EC50 [24]: > 100 µg/mL; EC50 [25]: > 100 µg/mL; CC50 [26]: > 100 µg/mL; CC50 [27]: > 100 µg/mL; EC50 [28]: > 100 µg/mL; EC50 [29]: > 100 µg/mL; MCC [30]: > 100 µg/mL; EC50 [31]: > 100 µg/mL; MCC [32]: > 100 µg/mL; MCC [33]: > 100 µg/mL; CC50 [34]: > 100 µg/mL
CCCCC(=O)n1c(-c2ccc(S(=O)(=O)O)cc2)nc2ccccc21 | > 100 | > 100 | > 100 | > 50 | 6.25 (≈ 17.4 µM) | > 100 | > 100 | > 100 | > 100 | > 100 | > 100 | > 100 | > 100 | > 100 | > 100 | > 100 | > 100 | 6.25 (≈ 17.4 µM) | > 100 | > 100 | EC50 [21]: > 100 µg/mL; MBC [22]: 6.25 µg/mL (≈ 17.4 µM); MFC [23]: 12.5 µg/mL (≈ 34.9 µM); EC50 [24]: > 100 µg/mL; EC50 [25]: > 100 µg/mL; CC50 [26]: > 100 µg/mL; CC50 [27]: > 100 µg/mL; EC50 [28]: > 100 µg/mL; EC50 [29]: > 100 µg/mL; MCC [30]: > 100 µg/mL; EC50 [31]: > 100 µg/mL; MCC [32]: > 100 µg/mL; MCC [33]: > 100 µg/mL; CC50 [34]: > 100 µg/mL
